Experimental findings from ChEMBL document CHEMBL1121715, “New antiarrhythmic agents. 4. 1'-(Aminoalkyl)-1,2,3,4-tetrahydronaphthalene-1-spiro-3'-pyrrolidine-2',5'-dione derivatives” (J Med Chem, 1981) are described below.

Data set [1] has as its system Mus musculus. In words: Protection against chloroform induced arrhythmias in mice after subcutaneous administration at 100 mg/kg dose. In kind it is functional. The method, boiled down: (§1)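 Groups of 10 unanesthetized mice got sc injection of drug in 0.9% saline. After 20 min observation they were placed one by one in chloroform-vapor-saturated air. When breathing stopped, the thorax was opened and the heart inspected by eye; coordinated ventricular contractions counted as protected.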

For data set [2], the system named is Canis familiaris. In words: MABP value was measured in anesthetized dog at 0.026 dose. Conditions: in the assay text read “unanesthetized dog” for “anesthetized dog”. In kind it is functional, Canis lupus familiaris. The method, boiled down:
(§2)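 Adult female dogs (6.7–14.5 kg) had the left anterior descending coronary artery ligated in two stages the day before testing. Dogs were unanesthetized. Ectopic beats (% of ventricular rate) and mean arterial pressure were read at maximal antiarrhythmic effect against the cumulative dose.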

For data set [3], the species on record is Mus musculus. Kind of data set: Percentage toxicity measured as loss of righting reflex. The data set is classed as organism-based. Conditions: in vivo. An outline of the steps: (§3)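 Mice (groups of 10) were dosed sc with drug in 0.9% saline and watched for 20 min for overt toxicity (ataxia, convulsions, loss of righting reflex, death) before chloroform exposure.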

The species named for data set [4] is Canis familiaris. Kind of data set: (§4) The dose at which toxicity was measured. Conditions: dog, in vivo. In kind it is organism-based, Canis lupus familiaris. An outline of the steps:
(§5)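 Adult female dogs (6.7–14.5 kg) had two-stage ligation of the left anterior descending coronary artery the day before testing. After control ventricular rate, % ectopic beats and mean arterial pressure were recorded, the drug (HCl salt, isotonic solution) was infused iv without anesthesia at 0.1, 0.5 or 1.0 (mg/kg)/min, mostly 0.5. Infusion continued until the arrhythmia was abolished or cardiovascular/CNS toxicity appeared. Cumulative dose is given in mmol/kg; toxicity included convulsion and P-R prolongation ≥25%.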

For data set [5], the species on record is Canis familiaris. The description is as §4. In kind it is organism-based, Canis lupus familiaris. On the set-up: unit: mmol/kg. Conditions: dog, in vivo. An outline of the steps: as §5
For data set [6], the species on record is Mus musculus. Kind of data set: Percentage toxicity measured as ataxia. Conditions: in vivo. The data set is classed as organism-based. An outline of the steps:
as §3

The subject of data set [7] is Canis familiaris. Kind of data set: Ventricular rate was measured in anesthetized dog at 0.053 dose. The data set is classed as functional, Canis lupus familiaris, Heart. Conditions: in the assay text read “unanesthetized dog” for “anesthetized dog”. The method, boiled down: as §5
The test system of data set [8] is Canis familiaris. In words: % ectopic beats was measured in anesthetized dog at 0.053 dose. In kind it is functional, Canis lupus familiaris, Heart. Conditions: in the assay text read “unanesthetized” for “anesthetized”. The method, boiled down:
as §2

The subject of data set [9] is Canis familiaris. Kind of data set: Ventricular rate was measured in anesthetized dog at 0.026 dose. In kind it is functional, Canis lupus familiaris, Heart.
Data set [10] is described as follows: Percentage toxicity measured as death of mice. The data set is classed as organism-based. Details: concentration or dose not given beside the values. Conditions: mouse, in vivo; read-out: Death.
The species named for data set [11] is Mus musculus. Kind of data set: Percentage toxicity measured as convulsions. Conditions: in vivo. In kind it is organism-based. An outline of the steps: as §3
In data set [12] the test system is Canis familiaris. Kind of data set: MABP value was measured in anesthetized dog at 0.053 dose. In kind it is functional, Canis lupus familiaris. Conditions: in the assay text read “unanesthetized dog” for “anesthetized dog”. The method, boiled down: as §5
The test system of data set [13] is Canis familiaris. In words: % ectopic beats was measured in anesthetized dog at 0.026 dose. In kind it is functional, Canis lupus familiaris, Heart. Conditions: in the assay text read “unanesthetized” for “anesthetized”. The method, boiled down:
as §2

Data set [14] concerns Mus musculus. Kind of data set: Protection against chloroform induced arrhythmias was measured in mice after sc administration at given dose. The data set is classed as functional. An outline of the steps: as §1
Data set [15] has as its system Canis familiaris. In words: Ventricular rate was measured in anesthetized dog at 0.021 dose. In kind it is functional, Canis lupus familiaris, Heart. Conditions: in the assay text read “unanesthetized dog” for “anesthetized dog”. The method, boiled down:
as §5

For data set [16], the system named is Canis familiaris. In words: % ectopic beats was measured in anesthetized dog at 0.021d ose. The data set is classed as functional, Canis lupus familiaris, Heart. Conditions: in the assay text read “unanesthetized” for “anesthetized”. An outline of the steps:
as §2

Data set [17] deals with Canis familiaris. Kind of data set: Ventricular rate was measured in anesthetized dog at 0.042 dose. In kind it is functional, Canis lupus familiaris, Heart. Conditions: in the assay text read “unanesthetized dog” for “anesthetized dog”. The method, boiled down:
as §5

Data set [18] deals with Mus musculus. In words: Protection against chloroform induced arrhythmias was measured in mice after sc administration at given dose. The data set is classed as functional. Conditions: Mus musculus, sc; read-out: ED50. An outline of the steps:
as §1

The test system of data set [19] is Canis familiaris. In words: MABP value was measured in anesthetized dog at 0.005 dose. In kind it is functional, Canis lupus familiaris. Conditions: in the assay text read “unanesthetized dog” for “anesthetized dog”. An outline of the steps:
as §2

Data set [20] deals with Canis familiaris. In words: Ventricular rate was measured in anesthetized dog at 0.029 dose. In kind it is functional, Canis lupus familiaris, Heart. Conditions: in the assay text read “unanesthetized dog” for “anesthetized dog”. An outline of the steps:
as §5

The test system of data set [21] is Canis familiaris. Kind of data set: MABP value was measured in anesthetized dog at 0.029 dose. In kind it is functional, Canis lupus familiaris. Conditions: in the assay text read “unanesthetized dog” for “anesthetized dog”. The method, boiled down:
as §2

Data set [22] is filed under the species Canis familiaris. Kind of data set: Toxicity of blood level was measured. The data set is classed as organism-based, Canis lupus familiaris. Conditions: dog, in vivo. The method, boiled down: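 In coronary-ligated conscious dogs under iv infusion, blood was sampled at toxicity. Drug was extracted with methylene chloride at pH 10.3 (ammonium citrate/ammonia) with another analogue as internal standard, then derivatized with heptafluorobutyrylimidazole. Assay was GC-FID on 3% JXR, quantified from drug/internal standard peak-height ratio against standard curves; results in μmol/mL.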

Data set [23] deals with Canis familiaris. Kind of data set: Ventricular rate was measured in anesthetized dog at given 0.017 dose. In kind it is functional, Canis lupus familiaris, Heart. Conditions: in the assay text read “unanesthetized” for “anesthetized”. The method, boiled down:
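Adult female dogs (6.7–14.5 kg) had ventricular arrhythmias from two-stage ligation of the left anterior descending coronary artery the day before. Ventricular rate (bpm) was read at maximal antiarrhythmic effect against cumulative dose.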

The species entered for data set [24] is Canis familiaris. Kind of data set: The dose at which toxicity was measured. In kind it is organism-based, Canis lupus familiaris. Conditions: dog, in vivo. The method, boiled down: as §5
The subject of data set [25] is Canis familiaris. Kind of data set: MABP value was measured in anesthetized dog at 0.017 dose. In kind it is functional, Canis lupus familiaris. Conditions: in the assay text read “unanesthetized dog” for “anesthetized dog”. An outline of the steps:
as §2

In data set [26] the test system is Canis familiaris. In words: % ectopic beats was measured in anesthetized dog at 0.042 dose. The data set is classed as functional, Canis lupus familiaris, Heart. Conditions: in the assay text read “unanesthetized” for “anesthetized”. The method, boiled down: as §2
The subject of data set [27] is Canis familiaris. Kind of data set: % ectopic beats was measured in anesthetized dog at 0.026 dose. The data set is classed as functional, Canis lupus familiaris, Heart. Conditions: in the assay text read “unanesthetized” for “anesthetized”. An outline of the steps:
as §2

Data set [28] is filed under the species Canis familiaris. Kind of data set: Blood level was measured in […] at 0.017 dose. The data set is classed as functional, Canis lupus familiaris.
In data set [29] the test system is Canis familiaris. In words: MABP value was measured in anesthetized dog at 0.021d ose. Conditions: in the assay text read “unanesthetized dog” for “anesthetized dog”. In kind it is functional, Canis lupus familiaris. An outline of the steps: as §2
Data set [30] deals with Canis familiaris. Kind of data set: MABP value was measured in anesthetized dog at 0.042 dose. In kind it is functional, Canis lupus familiaris. Conditions: in the assay text read “unanesthetized dog” for “anesthetized dog”. An outline of the steps: as §5
In data set [31] the test system is Canis familiaris. In words: % ectopic beats was measured in anesthetized dog at 0.029 dose. The data set is classed as functional, Canis lupus familiaris, Heart. Conditions: in the assay text read “unanesthetized” for “anesthetized”. The method, boiled down:
as §2

Data set [32] concerns Canis familiaris. Kind of data set: MABP value was measured in anesthetized dog at 0.026 dose. Conditions: in the assay text read “unanesthetized dog” for “anesthetized dog”. In kind it is functional, Canis lupus familiaris. The method, boiled down: as §2
Data set [33] deals with Canis familiaris. In words: % ectopic beats was measured in anesthetized dog at 0.017 dose. The data set is classed as functional, Canis lupus familiaris, Heart. Conditions: in the assay text read “unanesthetized” for “anesthetized”. An outline of the steps: as §2
Data set [34] concerns Canis familiaris. In words: Blood level was measured in anesthetized dog at 0.029 dose. The data set is classed as functional, Canis lupus familiaris.
The test system of data set [35] is Canis familiaris. Kind of data set: Ventricular rate was measured in anesthetized dog at 0.005 dose. The data set is classed as functional, Canis lupus familiaris, Heart. Conditions: in the assay text read “unanesthetized dog” for “anesthetized dog”. An outline of the steps:
as §5

The test system of data set [36] is Canis familiaris. Kind of data set: % ectopic beats was measured in anesthetized dog at 0.005 dose. The data set is classed as functional, Canis lupus familiaris, Heart. Conditions: in the assay text read “unanesthetized” for “anesthetized”. The method, boiled down: as §2
The species entered for data set [37] is Canis familiaris. Kind of data set: Toxicity of the compound. Conditions: dog, in vivo. In kind it is organism-based, Canis lupus familiaris. An outline of the steps: as §5

Several values for one entry are separate records, joined by “and”; a condition that tells them apart may be missing. Identical values can stand only once.

The term ED50 denotes the dose that gives a 50% effect, or the effect in half of the subjects. `CCN(CC)CCN1C(=O)CC2(CCCc3ccc(O)cc32)C1=O` (centres undefined): in data set [1], the Protection was determined as 90%. For the same compound, the MABP in data set [2] worked out at 130 mmHg; in [12], 135 mmHg. For the same compound, in data set [3], the “Loss of righting reflex” value amounted to 0%. Moreover, the Cumulative dose in data set [4] stood at 0.042; in data set [5], 0.026 mM/kg. In addition, in data set [6], the Ataxia is given as 0%. Also, the Ventricular rate in data set [7] worked out at 102 beats min-1; in [9], 132 beats min-1. Besides, the figures for the Etopic beats in [8] and in [13] were 7% and 3%, respectively. Further, the mortality in [10] is 0%. The Convulsion in data set [11] is reported as 0%. The compound further showed an ED50 in data set [14] of 150 µmol/kg.

`CCN(CC)CCCCN1C(=O)CC2(CCCc3ccc(O)cc32)C1=O` (centres undefined): the Ventricular rate in [15] was determined as 168 beats min-1; in data set [17], 147 beats min-1; in [20], 141 beats min-1; in data set [23] it was 153 beats min-1; in [9], 132 beats min-1; in [35], 162 beats min-1. The Etopic beats in data set [16] is 0%; in data set [26], 0%; in data set [27], 0%; in data set [31], 0%; in data set [33], 2%; in data set [36], 2%. Further, the ED50 in data set [18] turned out to be 130 µmol/kg. The compound further registered a Protection in [1] of 100%. In addition, the MABP in data set [19] is reported as 80 mmHg; in data set [21] it was 90 mmHg; in [25], 95 mmHg; in data set [29], 70 mmHg; in data set [30], 100 mmHg; in data set [32] it was 90 mmHg. Moreover, in data set [3], the “Loss of righting reflex” value was found to be 0%. Also, the Blood level was greater than 28 µM in [22], 0.016 uM ml-1 in data set [28], 0.007 uM ml-1 in data set [34] and 0.01 uM ml-1 in [37]. Further, the Cumulative dose is 0.063 in [24]; > 0.058 and > 0.126 in data set [5]. Also, in [6], the Ataxia is on record as 0%. Moreover, the mortality in [10] was 0%. This compound also yielded a Convulsion in data set [11] of 0%.
